ChEMBL document CHEMBL4627393, “Discovery of Potent, Selective, and State-Dependent NaV1.7 Inhibitors with Robust Oral Efficacy in Pain Models: Structure-Activity Relationship and Optimization of Chroman and Indane Aryl Sulfonamides” (J Med Chem, 2020)

Tests used:
[1] = Cmax in Sprague-Dawley rat at 1 mg/kg, iv measured upto 24 hrs by LC/MS-MS analysis; format: ADME, organism-based; design: dose 1 mg/kg, route intravenous; conditions: in vivo
[2] = Cmax in Beagle dog at 1 mg/kg, iv administered as infusion for 15 mins by LC/MS-MS analysis; format: ADME, organism-based, Canis lupus familiaris; design: dose 1 mg/kg, route intravenous; conditions: in vivo
[3] = Lipophilicity, log D of the compound; format: physicochemical; conditions: octanol/water
[4] = Metabolic stability in mouse liver microsomes assessed as metabolic rate at 1 uM preincubated for 5 mins followed by NADPH addition and measured up to 30 mins by LC/MS-MS analysis; format: ADME, Microsome; conditions: 0.5 h
[5] = Metabolic stability in rat liver microsomes assessed as metabolic rate at 1 uM preincubated for 5 mins followed by NADPH addition and measured up to 30 mins by LC/MS-MS analysis; format: ADME, Microsome; conditions: 0.5 h
[6] = Metabolic stability in human liver microsomes assessed as metabolic rate at 1 uM preincubated for 5 mins followed by NADPH addition and measured up to 30 mins by LC/MS-MS analysis; format: ADME, Microsome; conditions: 0.5 h
[7] = Cmax in BALB/c mouse at 1 mg/kg, iv measured upto 24 hrs by LC/MS-MS analysis; format: ADME, organism-based; design: dose 1 mg/kg, route intravenous; conditions: in vivo
[8] = AUClast in BALB/c mouse at 1 mg/kg, iv measured upto 24 hrs by LC/MS-MS analysis; format: ADME, organism-based; design: time < 24 hr, dose 1 mg/kg, route intravenous; conditions: in vivo
[9] = Half life in BALB/c mouse at 1 mg/kg, iv measured upto 24 hrs by LC/MS-MS analysis; format: ADME, organism-based; conditions: in vivo
[10] = Clearance in BALB/c mouse at 1 mg/kg, iv measured upto 24 hrs by LC/MS-MS analysis; format: ADME, organism-based; conditions: in vivo
[11] = Volume of distribution at steady state in BALB/c mouse at 1 mg/kg, iv measured upto 24 hrs by LC/MS-MS analysis; format: ADME, organism-based; conditions: in vivo, read-out: Vdss
In short: (§1)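 Pharmacokinetics were run with an IV dose of 1 mg/kg and a PO dose of 10 mg/kg. Parameters reported were AUClast, Cmax, CL, T1/2, Vss and %F.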

[12] = Cmax in BALB/c mouse at 10 mg/kg, po measured upto 24 hrs by LC/MS-MS analysis; format: ADME, organism-based; design: dose 10 mg/kg, route oral; conditions: in vivo
[13] = AUClast in BALB/c mouse at 10 mg/kg, po measured upto 24 hrs by LC/MS-MS analysis; format: ADME, organism-based; design: dose 10 mg/kg, time < 24 hr, route oral; conditions: in vivo
[14] = Oral bioavailability in BALB/c mouse at 10 mg/kg measured upto 24 hrs by LC/MS-MS analysis; format: ADME, organism-based; conditions: in vivo; in short: as §1
[15] = Metabolic stability in dog liver microsomes assessed as metabolic rate at 1 uM preincubated for 5 mins followed by NADPH addition and measured up to 30 mins by LC/MS-MS analysis; format: ADME, Canis lupus familiaris, Microsome; conditions: 0.5 h
[16] = Metabolic stability in monkey liver microsomes assessed as metabolic rate at 1 uM preincubated for 5 mins followed by NADPH addition and measured up to 30 mins by LC/MS-MS analysis; format: ADME, Macaca mulatta, Microsome; conditions: rhesus monkey, 0.5 h
[17] = Apparent permeability across apical to basolateral side in human Caco2 cells; format: ADME, cell-based; conditions: Caco-2
[18] = Apparent permeability across basolateral to apical side in human Caco2 cells; format: ADME, cell-based; conditions: Caco-2
[19] = AUClast in Sprague-Dawley rat at 1 mg/kg, iv measured upto 24 hrs by LC/MS-MS analysis; format: ADME, organism-based; design: dose 1 mg/kg, time < 24 hr, route intravenous; conditions: in vivo
[20] = Half life in Sprague-Dawley rat at 1 mg/kg, iv measured upto 24 hrs by LC/MS-MS analysis; format: ADME, organism-based; conditions: in vivo
[21] = Clearance in Sprague-Dawley rat at 1 mg/kg, iv measured upto 24 hrs by LC/MS-MS analysis; format: ADME, organism-based; conditions: in vivo
[22] = Volume of distribution at steady state in Sprague-Dawley rat at 1 mg/kg, iv measured upto 24 hrs by LC/MS-MS analysis; format: ADME, organism-based; conditions: in vivo, read-out: Vdss
[23] = Cmax in Sprague-Dawley rat at 10 mg/kg, po measured upto 24 hrs by LC/MS-MS analysis; format: ADME, organism-based; design: dose 10 mg/kg, route oral; conditions: in vivo
[24] = AUClast in Sprague-Dawley rat at 10 mg/kg, po measured upto 24 hrs by LC/MS-MS analysis; format: ADME, organism-based; design: time < 24 hr, dose 10 mg/kg, route oral; conditions: in vivo
[25] = Oral bioavailability in Sprague-Dawley rat at 10 mg/kg measured upto 24 hrs by LC/MS-MS analysis; format: ADME, organism-based; conditions: in vivo; in short: as §1
[26] = AUClast in Beagle dog at 1 mg/kg, iv administered as infusion for 15 mins by LC/MS-MS analysis; format: ADME, organism-based, Canis lupus familiaris; design: dose 1 mg/kg, time 0 - last, route intravenous; conditions: in vivo
[27] = Half life in Beagle dog at 1 mg/kg, iv administered as infusion for 15 mins by LC/MS-MS analysis; format: ADME, organism-based, Canis lupus familiaris; conditions: in vivo
[28] = Clearance in Beagle dog at 1 mg/kg, iv administered as infusion for 15 mins by LC/MS-MS analysis; format: ADME, organism-based, Canis lupus familiaris; conditions: in vivo
[29] = Volume of distribution at steady state in Beagle dog at 1 mg/kg, iv administered as infusion for 15 mins by LC/MS-MS analysis; format: ADME, organism-based, Canis lupus familiaris; conditions: in vivo, read-out: Vdss; in short: as §1
[30] = Cmax in Beagle dog at 1 mg/kg, iv administered as infusion for 15 mins followed by compound washout and subsequent compound dosing at 5 mg/kg, po measured up to 24 hrs by LC/MS-MS analysis; format: ADME, organism-based, Canis lupus familiaris; conditions: in vivo
[31] = AUClast in Beagle dog at 1 mg/kg, iv administered as infusion for 15 mins followed by compound washout and subsequent compound dosing at 5 mg/kg, po measured up to 24 hrs by LC/MS-MS analysis; format: ADME, organism-based, Canis lupus familiaris; conditions: in vivo
[32] = Bioavailability in Beagle dog at 1 mg/kg, iv administered as infusion for 15 mins followed by compound washout and subsequent compound dosing at 5 mg/kg, po measured up to 24 hrs by LC/MS-MS analysis; format: ADME, organism-based, Canis lupus familiaris; conditions: in vivo
[33] = Unbound drug concentration in plasma of formalin-induced C57BL/6 mouse model of nociceptive pain at 3 mg/kg, po administered 30 mins before formalin stimulation and measured after 40 mins; format: ADME, organism-based; conditions: in vivo
In short: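 Mice were dosed orally at 3 mg/kg 30 min before formalin challenge. Nociceptive behaviour was scored at 0–5 min (phase I) and 10–40 min (phase II). Plasma was collected at the end of the study, and the unbound drug concentration was determined.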

[34] = Drug concentration in brain of formalin-induced C57BL/6 mouse model of nociceptive pain at 30 mg/kg, po administered 30 mins before formalin stimulation and measured after 40 mins

Cn1nccc1-c1cc(C(F)(F)F)ccc1[C@H]1CCOc2cc(S(=O)(=O)Nc3ncccn3)ccc21
Cmax [1]: 2.2 µM | Cmax [2]: 6.9 µM | logD [3]: 3.7 | Drug metabolism [4]: 0 nmol/min/mg | Drug metabolism [5]: 0.01 nmol/min/mg | Drug metabolism [6]: 0 nmol/min/mg | Cmax [7]: 2 µM | AUC(0-t) at 24 h [8]: 12 µM·h | half-life [9]: 4.2 h | clearance [10]: 0.162 L/h/kg | Vd [11]: 0.9 L/kg | Cmax [12]: 15 µM | AUC(0-t) at 24 h [13]: 107 µM·h | bioavailability [14]: 89% | Drug metabolism [15]: 0.01 nmol/min/mg | Drug metabolism [16]: 0.02 nmol/min/mg | Papp A→B [17]: 280 nm/s | Papp B→A [18]: 268 nm/s | AUC(0-t) at 24 h [19]: 11 µM·h | half-life [20]: 4.2 h | clearance [21]: 0.18 L/h/kg | Vd [22]: 0.9 L/kg | Cmax [23]: 13 µM | AUC(0-t) at 24 h [24]: 114 µM·h | bioavailability [25]: 100% | AUC(0-t) at 0.25 h [26]: 59 µM·h | half-life [27]: 7.8 h | clearance [28]: 0.03 L/h/kg | Vd [29]: 0.3 L/kg | Cmax [30]: 10 µM | AUC(0-t) [31]: 117 µM·h | bioavailability [32]: 40% | Cp(f) [33]: 0.728 µM

O=S(=O)(Nc1ncccn1)c1ccc2c(c1)OCC[C@@H]2c1ccc(C(F)(F)F)cc1N1CCOCC1
Cmax [1]: 2.1 µM | Cmax [2]: 4.9 µM | logD [3]: 2.7 | Drug metabolism [4]: 0.16 nmol/min/mg | Drug metabolism [5]: 0.02 nmol/min/mg | Drug metabolism [6]: 0.02 nmol/min/mg | Cmax [7]: 2 µM | AUC(0-t) at 24 h [8]: 12 µM·h | half-life [9]: 4.3 h | clearance [10]: 0.15 L/h/kg | Vd [11]: 0.81 L/kg | Cmax [12]: 9.6 µM | AUC(0-t) at 24 h [13]: 62 µM·h | bioavailability [14]: 50% | Drug metabolism [15]: 0.02 nmol/min/mg | Drug metabolism [16]: 0.03 nmol/min/mg | Papp A→B [17]: 376 nm/s | Papp B→A [18]: 254 nm/s | AUC(0-t) at 24 h [19]: 5.9 µM·h | half-life [20]: 2.8 h | clearance [21]: 0.306 L/h/kg | Vd [22]: 1.2 L/kg | Cmax [23]: 2.1 µM | AUC(0-t) at 24 h [24]: 19 µM·h | bioavailability [25]: 31% | AUC(0-t) at 0.25 h [26]: 48 µM·h | half-life [27]: 11 h | clearance [28]: 0.03 L/h/kg | Vd [29]: 0.5 L/kg | brain concentration at 40 min [34]: < 1 µM

O=S(=O)(Nc1ncccn1)c1ccc2c(c1)OCC[C@@H]2c1ccc(C(F)(F)F)cc1-c1ccc(F)nc1
Cmax [1]: 1.7 µM | Cmax [2]: 5.7 µM | logD [3]: 2.8 | Drug metabolism [4]: 0 nmol/min/mg | Drug metabolism [5]: 0 nmol/min/mg | Drug metabolism [6]: 0 nmol/min/mg | Cmax [7]: 2 µM | AUC(0-t) at 24 h [8]: 12 µM·h | half-life [9]: 3.2 h | clearance [10]: 0.156 L/h/kg | Vd [11]: 0.8 L/kg | Cmax [12]: 17 µM | AUC(0-t) at 24 h [13]: 171 µM·h | bioavailability [14]: > 100% | Drug metabolism [15]: 0.03 nmol/min/mg | Drug metabolism [16]: 0.01 nmol/min/mg | Papp [17]: 418 nm/s | Papp [18]: 334 nm/s | AUC(0-t) at 24 h [19]: 15 µM·h | half-life [20]: 9.8 h | clearance [21]: 0.12 L/h/kg | Vd [22]: 1.2 L/kg | Cmax [23]: 6.6 µM | AUC(0-t) at 24 h [24]: 111 µM·h | bioavailability [25]: 74% | AUC(0-t) at 0.25 h [26]: 70 µM·h | half-life [27]: 24 h | clearance [28]: 0.018 L/h/kg | Vd [29]: 0.5 L/kg | Cmax [30]: 14 µM | AUC(0-t) [31]: 218 µM·h | bioavailability [32]: 78%

Cc1ccc(-c2cc(C(F)(F)F)ccc2[C@H]2CCOc3cc(S(=O)(=O)Nc4ncccn4)ccc32)cn1
Cmax [1]: 2.6 µM | Cmax [2]: 6.5 µM | logD [3]: 2.3 | Drug metabolism [4]: 0.04 nmol/min/mg | Drug metabolism [5]: 0.02 nmol/min/mg | Drug metabolism [6]: 0 nmol/min/mg | Cmax [7]: 3 µM | AUC(0-t) at 24 h [8]: 7.6 µM·h | half-life [9]: 1.5 h | Vd [11]: 0.6 L/kg | Cmax [12]: 18 µM | AUC(0-t) at 24 h [13]: 63 µM·h | bioavailability [14]: 83% | Drug metabolism [15]: 0.02 nmol/min/mg | Drug metabolism [16]: 0.02 nmol/min/mg | Papp A→B [17]: 395 nm/s | Papp B→A [18]: 368 nm/s | AUC(0-t) at 24 h [19]: 5.5 µM·h | half-life [20]: 1.9 h | Vd [22]: 0.8 L/kg | Cmax [23]: 19 µM | AUC(0-t) at 24 h [24]: 112 µM·h | bioavailability [25]: > 100% | AUC(0-t) at 0.25 h [26]: 19 µM·h | half-life [27]: 2.5 h | Vd [29]: 0.4 L/kg | Cmax [30]: 8.5 µM | AUC(0-t) [31]: 50 µM·h | bioavailability [32]: 51% | brain concentration at 40 min [34]: < 1 µM
